Bioassay records from PubChem BioAssay.
An excerpt weighted towards active compounds, which were near 0.91% of everything screened.
PMI act hi M6P: increases human PMI activity with near-saturating mannose 6-phosphate | P34949 | actives 0.34% (n = 190,000) | AID 1216 | activation factor at 20 µM | coupled PMI enzyme assay, resazurin fluorescence, 20 min; hits give high values; 1 = untreated enzyme, 0 = substrate-free blank;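 active means activation factor of 2 or more at 20 µM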
Target sequence (P34949 whole entry, looked up): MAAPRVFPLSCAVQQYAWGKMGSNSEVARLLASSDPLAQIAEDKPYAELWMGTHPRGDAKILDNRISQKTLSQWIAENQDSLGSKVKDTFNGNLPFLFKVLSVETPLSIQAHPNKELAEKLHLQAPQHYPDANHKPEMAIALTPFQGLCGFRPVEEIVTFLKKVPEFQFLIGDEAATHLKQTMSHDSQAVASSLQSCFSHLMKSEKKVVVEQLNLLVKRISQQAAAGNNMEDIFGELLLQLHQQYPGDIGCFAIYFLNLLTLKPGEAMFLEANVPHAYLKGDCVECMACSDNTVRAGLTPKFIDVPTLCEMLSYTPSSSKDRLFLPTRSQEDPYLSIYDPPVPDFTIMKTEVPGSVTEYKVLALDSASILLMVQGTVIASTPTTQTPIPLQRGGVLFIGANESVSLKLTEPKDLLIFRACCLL
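Test system – human PMI in coupled enzyme assay · Timing – 20 min incubation at room temperature · Detection – Diaphorase-driven resazurin-to-resorufin fluorescence, excitation 544, emission 590 nm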
PMI act: activators of human phosphomannose isomerase. P34949. purified human PMI, coupled resazurin fluorescence, 20 min; hits give high values; 1 = vehicle control, 0 substrate-free wells. activation factor at 20 µM. actives 0.005% (n = 190,000);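 active means activation factor of 2 or more at 20 µM, relative to plate controls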
Redox H2O2 prof: compounds producing H2O2 with reducing agent – biochemical, NIH compound library profiling, artefact control for MLSCN library redox annotation, primary screen; actives 0.03% (n = 200,000); DTT-dependent redox cycling H2O2, phenol red/HRP absorbance; 100% = 100 µM peroxide control, 0% = buffer; activation, % at 10 µM; AID 878;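 active means activation of at least 50% relative to the plate's high and low controls in the primary single-dose screen; inactive means activation below 50%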;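 further: compound incubated with DTT at 0.8 mM final as the reducing agent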
G6PDH counter: inhibits Leuconostoc G6PDH, flagging false hits in G6PDH-based assays; inhibition, % at 5 µM; Purified L. mesenteroides G6PDH, diaphorase/resazurin coupled fluorescence, 45 min; actives 0.12% (n = 200,000); in the data active means inhibition above about 50%
Tb hexokinase: T. brucei hexokinase 1 inhibition | inhibition, % at 10 µM | AID 1430 | actives 0.11% (n = 220,000) | recombinant TbHK1, G6PDH-coupled NADH A340;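 active means inhibition of 50% or more in the single-dose primary screen; inactive means inhibition below 50%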
p97 ATPase inh: blocks human p97 ATPase activity; recombinant p97 ATPase, Kinase-Glo ATP luminescence, 3 h; inhibition, % at 8 µM; AID 1481; actives 0.42% (n = 220,000); P55072; in the data active means inhibition above about 15%;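 further: 0% = DMSO vehicle and 100% = wells lacking enzyme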
Starred values were filed as active, the others as inactive.

What do the screens show for `CCN(CC)CCOc1ncnc2c1oc1ccccc12`?
PMI act hi M6P: 1.1; PMI act: 1.1; Redox H2O2 prof: -1; G6PDH counter: 11; Tb hexokinase: -6; p97 ATPase inh: 2

Results for Cc1cc(-n2c(C)cc(C(=S)N3CCOCC3)c2C)ccc1Br ?
PMI act hi M6P: 0.9; PMI act: 0.8; Redox H2O2 prof: -1; G6PDH counter: 16; Tb hexokinase: 25; p97 ATPase inh: -2

What do the screens show for `O=C(NC(=S)NNC(=O)c1ccccc1F)c1cccnc1`?
Tb hexokinase: -26; p97 ATPase inh: -6

What do the screens show for `Cc1ccc(Cl)cc1NC1=C/C(=N\S(=O)(=O)c2cccs2)c2ccccc2C1=O`?
PMI act hi M6P: 0.8; PMI act: 0.7; Redox H2O2 prof: 0; G6PDH counter: 54*; Tb hexokinase: -13; p97 ATPase inh: 8

What do the screens show for `COc1ccc(C(=O)N/N=C(\C)c2ccc3c(c2)C2C=CCC2C(c2ccccc2)N3)cc1` (stereo not given)?
PMI act hi M6P: 1.6; PMI act: 1.4; Redox H2O2 prof: 0; G6PDH counter: -18; Tb hexokinase: -23; p97 ATPase inh: 0

Results for COc1ccccc1N1CCN(C(=O)C2CCCO2)CC1 (stereo not given) ?
PMI act hi M6P: 1.1; PMI act: 1; Redox H2O2 prof: 3; G6PDH counter: 11; Tb hexokinase: -6; p97 ATPase inh: 3

What do the screens show for `O=[N+]([O-])c1ccc(O)c(/C=N/n2cnc3ccccc32)c1`?
PMI act hi M6P: 1.1; PMI act: 1.1; Redox H2O2 prof: 1; G6PDH counter: -12; Tb hexokinase: -24; p97 ATPase inh: 10

What do the screens show for `O=C(Cc1ccccc1)NC(NNc1ccccc1)(C(F)(F)F)C(F)(F)F`?
PMI act hi M6P: 2.5*; PMI act: 1.7; Redox H2O2 prof: -1; G6PDH counter: 0; Tb hexokinase: 2; p97 ATPase inh: 1

What do the screens show for `CCOC(=O)c1c(C)n(OCc2ccccc2)c2ccc3nonc3c12`?
PMI act hi M6P: 0.9; PMI act: 0.8; Redox H2O2 prof: -2; G6PDH counter: -58; Tb hexokinase: 0; p97 ATPase inh: 1

Results for CC(C)CSc1n[nH]c(=S)s1 ?
PMI act hi M6P: 1.4; PMI act: 0.8; Redox H2O2 prof: 0; G6PDH counter: 0; Tb hexokinase: -9; p97 ATPase inh: 7

What do the screens show for `O=C(CSc1ccc(-c2cccc([N+](=O)[O-])c2)nn1)N1CCCCC1`?
PMI act hi M6P: 1.1; PMI act: 1.1; Redox H2O2 prof: 0; G6PDH counter: 1; Tb hexokinase: -3; p97 ATPase inh: 0

How did OCCC1CN(Cc2cccn2-c2nccs2)CCN1Cc1ccc(F)c(F)c1 (stereo not given) do in these assays?
PMI act hi M6P: 0.9; PMI act: 0.9; Redox H2O2 prof: -2; G6PDH counter: 8; Tb hexokinase: 1; p97 ATPase inh: 0

How did COc1ccc(C(=O)NNc2ccccc2)cc1 do in these assays?
PMI act hi M6P: 2.4*; PMI act: 1.7; Redox H2O2 prof: 0; G6PDH counter: -3; Tb hexokinase: 21; p97 ATPase inh: 8

How did O=C(c1ccc(Cl)cc1)C1C2C(=O)N(c3ccccc3)C(=O)C2C2CCCN21 (stereo not given) do in these assays?
PMI act hi M6P: 2*; PMI act: 1.6; Redox H2O2 prof: 2; G6PDH counter: 18; Tb hexokinase: -2; p97 ATPase inh: 1

Results for Cc1ccc(NNC2CC(=O)N(c3cccc(Cl)c3)C2=O)cc1 (stereo not given) ?
PMI act hi M6P: 2.6*; PMI act: 1.7; Redox H2O2 prof: -1; G6PDH counter: -7; Tb hexokinase: -11; p97 ATPase inh: 4

What do the screens show for `COc1ccc(-c2[nH]ncc2CN2CCC(C(=O)c3ccc(F)cc3)CC2)cc1`?
Tb hexokinase: 5; p97 ATPase inh: 3

What do the screens show for `CC(C)=CC(=O)OCC(=O)Nc1cc(C)cc(C)c1`?
PMI act hi M6P: 1; PMI act: 1; Redox H2O2 prof: -1; G6PDH counter: 4; Tb hexokinase: 1; p97 ATPase inh: 2

What do the screens show for `CCOC(=O)C1=C(Cc2ccc(OC)cc2)C(=O)c2ccccc2C1=O`?
PMI act hi M6P: 1; PMI act: 0.8; Redox H2O2 prof: -3; G6PDH counter: 57*; Tb hexokinase: 28; p97 ATPase inh: -1

How did CC(On1c(-c2ccccc2)nc2ccc(Cl)cc21)C(=O)O (stereo not given) do in these assays?
PMI act hi M6P: 1.1; PMI act: 1.1; Redox H2O2 prof: -1; G6PDH counter: 2; Tb hexokinase: -6; p97 ATPase inh: 6

Results for NNC(=O)CNC(c1ccccc1)c1cc(Br)ccc1NC(=O)CCN1CCOCC1 (stereo not given) ?
PMI act hi M6P: 1; PMI act: 0.9; Redox H2O2 prof: 2; G6PDH counter: 15; Tb hexokinase: -4; p97 ATPase inh: 19*

How did COc1ccc(C(=O)c2c(C(F)(F)F)oc3c2C(=O)c2ccccc2C3=O)cc1OC do in these assays?
PMI act hi M6P: 1.6; PMI act: 1.3; Redox H2O2 prof: 0; G6PDH counter: 59*; Tb hexokinase: -17; p97 ATPase inh: 2

Results for CC(OC(=O)c1nn(C(C)C)c(=O)c2ccccc12)C(=O)Nc1ncc(Cl)cc1Cl (stereo not given) ?
PMI act hi M6P: 1.1; PMI act: 1; Redox H2O2 prof: -1; G6PDH counter: -7; Tb hexokinase: -7; p97 ATPase inh: -2

Results for O=C(c1ccc(Cl)cc1)c1oc2ccccc2c1CS(=O)c1ccccc1 (stereo not given) ?
PMI act hi M6P: 2.2*; PMI act: 1.3; Redox H2O2 prof: -5; G6PDH counter: 3; Tb hexokinase: -2; p97 ATPase inh: -5

How did CCOC(=O)C1CCN(S(=O)(=O)c2cn(C)c(=O)n(C)c2=O)CC1 do in these assays?
PMI act hi M6P: 1.1; PMI act: 1.1; Redox H2O2 prof: 0; G6PDH counter: 31; Tb hexokinase: 2; p97 ATPase inh: 2

What do the screens show for `Nc1ccc2c(c1)C/C(=C/c1ccco1)C2=O`?
PMI act hi M6P: 1.4; PMI act: 1.4; Redox H2O2 prof: 0; G6PDH counter: 9; Tb hexokinase: -9; p97 ATPase inh: 15*

How did CCSc1ncc(/C=N/Nc2ccc(F)cc2)n1C do in these assays?
PMI act hi M6P: 2*; PMI act: 1.2; Redox H2O2 prof: -1; G6PDH counter: 4; Tb hexokinase: -14; p97 ATPase inh: -9

How did CN(C)c1ccc(/C=C2/C(=O)N(c3ccc([N+](=O)[O-])cc3)N=C2N2CCOCC2)cc1 do in these assays?
PMI act hi M6P: 0.7; PMI act: 0.9; Redox H2O2 prof: -7; G6PDH counter: 12; Tb hexokinase: -14; p97 ATPase inh: 32*
